From ChEMBL document CHEMBL5257147 (ACS Med Chem Lett, 2023)
pEC50, pIC50: −log10 of the molar value. Activity calls are given as the source filed them. The calls are words filed in the database; no cut-off is given here.

What was measured:
[1] = Intrinsic clearance in mouse liver microsomes at 1 uM in presence of NADP measured per mg protein by LC-MS/MS analysis; type: ADME, Microsome; details: read-out: CLH
[2] = test system: Epidermal growth factor receptor (Homo sapiens), P00533 [L858R,T790M]; test: Inhibition of EGFR L858R/T790M mutant (unknown origin) using TK-substrate preincubated with enzyme for 30 mins followed by substrate and ATP addition for 20 mins by HTRF assay; details: time 50.0 min
[3] = molecular target: Vascular endothelial growth factor receptor 2 (Homo sapiens) (UniProt P35968); test: Inhibition of His-tagged human recombinant VEGFR2 (789 to 1356 residues) expressed in insect cells at 200 nM by Z'-lyte assay; details: Insect cell
Insect cell = test: Inhibition of GST-tagged human recombinant VEGFR3 (800 to 1297 residues) Q890H/V1128L/H1146R mutant expressed in insect cells at 200 nM by Z'-lyte assay
[4] = molecular target: Platelet-derived growth factor receptor alpha (Homo sapiens) (UniProt P16234); test: Inhibition of GST-tagged human recombinant PDGFR-alpha (550 to 1089 residues) expressed in baculovirus expression system at 200 nM by Z'-lyte assay
[5] = molecular target: Tyrosine-protein kinase BTK (Homo sapiens) (UniProt Q06187); test: Inhibition of His-tagged human recombinant BTK expressed in insect cells at 200 nM by Z'-lyte assay; details: Insect cell
[6] = molecular target: Fibroblast growth factor receptor 2 (Homo sapiens) (UniProt P21802); test: Inhibition of His-tagged human recombinant FGFR2 (403 to 822 residues) expressed in baculovirus expression system at 200 nM by Z'-lyte assay
A-431 = test: Cytotoxicity against human A-431 cells expressing wild type EGFR assessed as reduction in cell viability incubated for 96 hrs by CellTiter-Glo assay; type: functional, cell-based; details: A-431, 96 h
[7] = molecular target: Epidermal growth factor receptor (Homo sapiens, UniProt P00533); test: Inhibition of wild type EGFR (unknown origin) using TK-substrate preincubated with enzyme for 30 mins followed by substrate and ATP addition for 25 mins by HTRF assay
Chain of Epidermal growth factor receptor (Homo sapiens, UniProt P00533) (P00533 whole entry): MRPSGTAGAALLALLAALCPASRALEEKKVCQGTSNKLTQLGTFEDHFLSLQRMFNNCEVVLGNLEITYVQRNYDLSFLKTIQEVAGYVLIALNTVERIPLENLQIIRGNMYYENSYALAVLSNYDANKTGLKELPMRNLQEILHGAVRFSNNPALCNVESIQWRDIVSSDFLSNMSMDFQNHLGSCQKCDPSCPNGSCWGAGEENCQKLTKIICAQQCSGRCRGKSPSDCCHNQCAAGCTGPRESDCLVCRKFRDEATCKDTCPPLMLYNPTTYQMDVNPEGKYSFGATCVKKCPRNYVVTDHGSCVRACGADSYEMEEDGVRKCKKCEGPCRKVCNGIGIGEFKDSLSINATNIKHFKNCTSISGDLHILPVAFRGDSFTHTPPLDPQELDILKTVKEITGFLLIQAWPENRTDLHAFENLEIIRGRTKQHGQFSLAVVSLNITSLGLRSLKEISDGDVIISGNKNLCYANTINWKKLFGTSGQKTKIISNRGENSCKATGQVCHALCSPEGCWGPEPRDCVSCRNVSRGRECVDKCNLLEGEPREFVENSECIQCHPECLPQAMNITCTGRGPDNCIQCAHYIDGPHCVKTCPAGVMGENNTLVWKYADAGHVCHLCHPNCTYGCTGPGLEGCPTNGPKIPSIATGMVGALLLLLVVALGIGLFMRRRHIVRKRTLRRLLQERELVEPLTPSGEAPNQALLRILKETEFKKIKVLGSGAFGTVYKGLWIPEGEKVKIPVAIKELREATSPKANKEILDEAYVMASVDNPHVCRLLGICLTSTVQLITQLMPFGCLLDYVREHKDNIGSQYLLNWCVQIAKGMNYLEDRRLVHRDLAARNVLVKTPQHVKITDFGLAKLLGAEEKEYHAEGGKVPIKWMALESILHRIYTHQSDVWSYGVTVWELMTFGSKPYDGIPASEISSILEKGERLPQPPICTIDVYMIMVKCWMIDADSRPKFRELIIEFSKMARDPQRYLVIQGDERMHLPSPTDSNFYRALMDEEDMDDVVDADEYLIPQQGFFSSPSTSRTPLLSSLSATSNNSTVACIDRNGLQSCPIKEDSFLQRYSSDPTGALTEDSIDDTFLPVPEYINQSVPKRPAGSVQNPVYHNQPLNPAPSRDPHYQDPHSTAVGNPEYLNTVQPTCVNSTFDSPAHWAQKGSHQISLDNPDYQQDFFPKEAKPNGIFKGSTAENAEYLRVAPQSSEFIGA

[8] = molecular target: Epidermal growth factor receptor (Homo sapiens, UniProt P00533, C797S/L858R/T790M); test: Inhibition of EGFR L858R/T790M/C797S mutant (unknown origin) using TK-substrate preincubated with enzyme for 30 mins followed by substrate and ATP addition for 10 mins by HTRF assay
Chain of Epidermal growth factor receptor (Homo sapiens, UniProt P00533, C797S/L858R/T790M) (P00533 25-1210 T790M/C797S/L858R limits assumed): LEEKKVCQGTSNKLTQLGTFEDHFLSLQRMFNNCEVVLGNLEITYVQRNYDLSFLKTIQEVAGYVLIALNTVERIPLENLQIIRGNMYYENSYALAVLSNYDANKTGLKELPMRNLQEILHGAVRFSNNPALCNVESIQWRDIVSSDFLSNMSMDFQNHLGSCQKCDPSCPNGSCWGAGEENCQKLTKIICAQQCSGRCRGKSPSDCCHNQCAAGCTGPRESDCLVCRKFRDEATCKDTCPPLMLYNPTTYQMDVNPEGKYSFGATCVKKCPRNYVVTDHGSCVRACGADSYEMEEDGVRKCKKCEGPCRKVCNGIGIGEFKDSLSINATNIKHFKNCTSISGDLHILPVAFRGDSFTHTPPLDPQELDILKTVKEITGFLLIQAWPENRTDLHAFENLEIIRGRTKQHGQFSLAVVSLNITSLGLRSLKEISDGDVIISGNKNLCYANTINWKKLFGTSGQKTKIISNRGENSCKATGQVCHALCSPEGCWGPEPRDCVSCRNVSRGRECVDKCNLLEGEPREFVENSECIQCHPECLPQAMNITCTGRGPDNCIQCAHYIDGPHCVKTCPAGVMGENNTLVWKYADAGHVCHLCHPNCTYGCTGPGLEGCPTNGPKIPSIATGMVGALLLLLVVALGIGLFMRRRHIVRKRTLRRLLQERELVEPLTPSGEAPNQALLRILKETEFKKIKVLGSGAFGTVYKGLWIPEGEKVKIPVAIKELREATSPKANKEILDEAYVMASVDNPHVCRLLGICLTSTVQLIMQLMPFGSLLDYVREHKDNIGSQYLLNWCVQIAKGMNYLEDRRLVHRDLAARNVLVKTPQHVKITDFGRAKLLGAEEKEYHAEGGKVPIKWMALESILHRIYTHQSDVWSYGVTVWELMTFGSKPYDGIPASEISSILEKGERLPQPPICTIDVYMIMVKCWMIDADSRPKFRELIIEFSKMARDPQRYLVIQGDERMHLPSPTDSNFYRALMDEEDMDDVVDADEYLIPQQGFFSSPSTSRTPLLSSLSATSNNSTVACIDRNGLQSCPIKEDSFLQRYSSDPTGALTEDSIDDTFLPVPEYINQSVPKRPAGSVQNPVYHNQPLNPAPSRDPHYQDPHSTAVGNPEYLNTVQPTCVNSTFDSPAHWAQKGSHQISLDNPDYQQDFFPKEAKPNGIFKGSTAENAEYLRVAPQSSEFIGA

BaF3 [9] = test: Cytotoxicity against mouse BaF3 cells expressing EGFR L858R/T790M/C797S mutant assessed as reduction in cell viability incubated for 96 hrs by CellTiter-Glo assay; type: functional, cell-based; details: BaF3, 96 h
[10] = molecular target: Epidermal growth factor receptor (Homo sapiens, UniProt P00533, C797S/L858R); test: Inhibition of EGFR L858R/C797S mutant (unknown origin) using TK-substrate preincubated with enzyme for 30 mins followed by substrate and ATP addition for 20 mins by HTRF assay
Chain of Epidermal growth factor receptor (Homo sapiens, UniProt P00533, C797S/L858R) (P00533 25-1210 C797S/L858R limits assumed): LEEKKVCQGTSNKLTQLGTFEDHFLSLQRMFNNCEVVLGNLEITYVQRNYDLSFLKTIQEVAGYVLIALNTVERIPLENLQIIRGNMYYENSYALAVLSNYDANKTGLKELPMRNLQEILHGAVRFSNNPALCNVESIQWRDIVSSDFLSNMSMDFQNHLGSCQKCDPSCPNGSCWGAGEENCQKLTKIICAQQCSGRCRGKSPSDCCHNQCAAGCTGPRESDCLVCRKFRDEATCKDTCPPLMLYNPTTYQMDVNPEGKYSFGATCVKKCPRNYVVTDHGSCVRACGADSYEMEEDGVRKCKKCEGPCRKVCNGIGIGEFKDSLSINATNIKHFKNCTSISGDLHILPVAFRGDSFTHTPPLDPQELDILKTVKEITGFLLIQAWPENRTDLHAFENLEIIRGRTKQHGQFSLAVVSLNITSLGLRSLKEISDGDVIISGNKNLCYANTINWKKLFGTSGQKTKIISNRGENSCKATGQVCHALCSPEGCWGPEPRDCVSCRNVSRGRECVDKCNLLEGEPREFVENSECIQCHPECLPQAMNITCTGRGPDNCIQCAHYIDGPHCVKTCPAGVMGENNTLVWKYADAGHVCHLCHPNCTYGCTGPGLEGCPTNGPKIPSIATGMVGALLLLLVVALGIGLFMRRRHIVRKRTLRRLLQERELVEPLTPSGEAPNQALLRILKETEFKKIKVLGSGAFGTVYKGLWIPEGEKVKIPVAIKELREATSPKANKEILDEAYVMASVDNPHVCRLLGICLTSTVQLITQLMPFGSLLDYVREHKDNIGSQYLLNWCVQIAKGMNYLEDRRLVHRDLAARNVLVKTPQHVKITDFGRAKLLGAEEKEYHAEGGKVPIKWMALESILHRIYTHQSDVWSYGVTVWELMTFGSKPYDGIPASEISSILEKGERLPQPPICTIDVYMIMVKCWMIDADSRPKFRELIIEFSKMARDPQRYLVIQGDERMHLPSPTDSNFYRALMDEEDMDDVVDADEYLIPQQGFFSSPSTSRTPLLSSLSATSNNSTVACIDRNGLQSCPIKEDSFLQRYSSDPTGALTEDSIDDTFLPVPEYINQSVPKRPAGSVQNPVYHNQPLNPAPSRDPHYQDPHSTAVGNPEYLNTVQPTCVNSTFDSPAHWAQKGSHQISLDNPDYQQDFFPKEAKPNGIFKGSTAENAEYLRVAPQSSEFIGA

BaF3 [11] = test: Cytotoxicity against mouse BaF3 cells expressing EGFR L858R/C797S mutant assessed as reduction in cell viability incubated for 96 hrs by CellTiter-Glo assay; type: functional, cell-based; details: BaF3, 96 h
[12] = molecular target: Platelet-derived growth factor receptor beta (Homo sapiens) (UniProt P09619); test: Inhibition of His-tagged human recombinant PDGFR-beta (558 to 1106 residues) expressed in baculovirus expression system at 200 nM by Z'-lyte assay
[13] = molecular target: Tyrosine-protein kinase TXK (Homo sapiens) (UniProt P42681); test: Inhibition of GST-tagged human recombinant TXK (260 to 527 residues) expressed in baculovirus expression system at 200 nM by Z'-lyte assay
[14] = molecular target: Tyrosine-protein kinase Fyn (Homo sapiens) (UniProt P06241); test: Inhibition of His-tagged human recombinant FYN expressed in insect cells at 200 nM by Z'-lyte assay; details: Insect cell
[15] = molecular target: Tyrosine-protein kinase Fes/Fps (Homo sapiens) (UniProt P07332); test: Inhibition of His-tagged human recombinant FES expressed in baculovirus expression system at 200 nM by Z'-lyte assay
BaF3 [16] = test: Cytotoxicity against mouse BaF3 cells expressing EGFR L858R mutant assessed as reduction in cell viability incubated for 96 hrs by CellTiter-Glo assay; type: functional, cell-based; details: BaF3, 96 h
Outline: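 Cell viability measured by CellTiter-Glo (CTG) luminescence. A431 cells are EGFR wild-type dependent. Ba/F3 cells are made dependent on EGFR-L858R or EGFR-L858R/C797S. Readout is an EC50 for loss of viability.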

[17] = molecular target: Epidermal growth factor receptor (Homo sapiens, UniProt P00533, L858R); test: Inhibition of EGFR L858R mutant (unknown origin) using TK-substrate preincubated with enzyme for 30 mins followed by substrate and ATP addition for 15 mins by HTRF assay
Chain of Epidermal growth factor receptor (Homo sapiens, UniProt P00533, L858R) (P00533 25-1210 L858R limits assumed): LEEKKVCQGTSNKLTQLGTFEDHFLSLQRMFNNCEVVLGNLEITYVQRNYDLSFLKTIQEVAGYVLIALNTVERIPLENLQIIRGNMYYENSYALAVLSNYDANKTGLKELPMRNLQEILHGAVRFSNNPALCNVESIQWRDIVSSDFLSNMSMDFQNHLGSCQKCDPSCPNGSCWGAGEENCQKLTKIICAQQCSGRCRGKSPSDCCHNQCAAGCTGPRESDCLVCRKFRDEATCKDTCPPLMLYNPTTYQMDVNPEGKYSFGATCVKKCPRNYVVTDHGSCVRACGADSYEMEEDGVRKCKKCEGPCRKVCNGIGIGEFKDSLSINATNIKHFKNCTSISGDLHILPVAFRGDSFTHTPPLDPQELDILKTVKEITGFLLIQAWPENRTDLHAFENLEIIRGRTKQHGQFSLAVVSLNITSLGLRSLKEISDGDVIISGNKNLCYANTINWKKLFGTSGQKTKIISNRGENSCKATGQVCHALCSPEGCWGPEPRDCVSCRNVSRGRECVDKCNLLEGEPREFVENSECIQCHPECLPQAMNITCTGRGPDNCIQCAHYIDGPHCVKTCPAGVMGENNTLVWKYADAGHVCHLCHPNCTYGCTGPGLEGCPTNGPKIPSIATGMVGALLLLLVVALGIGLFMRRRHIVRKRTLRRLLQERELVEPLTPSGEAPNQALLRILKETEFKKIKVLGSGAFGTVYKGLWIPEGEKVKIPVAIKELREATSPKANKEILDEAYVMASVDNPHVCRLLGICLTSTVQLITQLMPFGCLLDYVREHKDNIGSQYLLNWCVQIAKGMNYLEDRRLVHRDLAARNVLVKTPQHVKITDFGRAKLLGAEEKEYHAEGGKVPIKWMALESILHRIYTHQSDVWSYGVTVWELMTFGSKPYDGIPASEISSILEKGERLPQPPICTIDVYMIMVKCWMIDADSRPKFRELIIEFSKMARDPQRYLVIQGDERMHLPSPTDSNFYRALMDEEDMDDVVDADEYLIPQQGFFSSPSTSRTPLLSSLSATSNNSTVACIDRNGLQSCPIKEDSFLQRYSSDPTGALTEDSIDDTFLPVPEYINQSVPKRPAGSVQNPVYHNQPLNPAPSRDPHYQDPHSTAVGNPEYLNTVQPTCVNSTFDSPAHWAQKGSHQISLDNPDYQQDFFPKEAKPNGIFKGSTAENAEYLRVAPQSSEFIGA

[18] = molecular target: Inactive tyrosine-protein kinase PEAK1 (Homo sapiens) (UniProt Q9H792); test: Inhibition of human PEAK1 at 200 nM by Z'-lyte assay
[19] = molecular target: Tyrosine-protein kinase ABL1 (Homo sapiens) (UniProt P00519); test: Inhibition of His-tagged human recombinant ABL1 expressed in insect cells at 200 nM by Z'-lyte assay; details: Insect cell
[20] = molecular target: Tyrosine-protein kinase Lck (Homo sapiens) (UniProt P06239); test: Inhibition of human LCK at 200 nM by Z'-lyte assay
[21] = molecular target: Tyrosine-protein kinase Blk (Homo sapiens) (UniProt P51451); test: Inhibition of His-tagged human recombinant BLK expressed in insect cells at 200 nM by Z'-lyte assay; details: Insect cell
[22] = molecular target: Tyrosine-protein kinase Lyn (Homo sapiens) (UniProt P07948); test: Inhibition of human LYN at 200 nM by Z'-lyte assay
[23] = molecular target: Tyrosine-protein kinase HCK (Homo sapiens) (UniProt P08631); test: Inhibition of GST-tagged human recombinant HCK expressed in insect cells at 200 nM by Z'-lyte assay; details: Insect cell
[24] = molecular target: ALK tyrosine kinase receptor (Homo sapiens) (UniProt Q9UM73); test: Inhibition of human ALK at 200 nM by Z'-lyte assay

| pIC50 [7] | pIC50 [8] | pIC50 [10] | Structure (SMILES) | pEC50 (A-431) | pEC50 (BaF3 [11]) | pEC50 (BaF3 [16]) | other results |
| --- | --- | --- | --- | --- | --- | --- | --- |
| 11.10 | 9.19 | 10.70 | COc1cc(N2CCC(N(C)C)CC2)ccc1Nc1ncc(C(=O)Oc2ccccc2)c(-c2c[nH]c3ccccc23)n1 | 5.74 | 8.15 | – | microsomal CLint at 1 µM [1]: 55 µL/min/mg; inhibition [2]: Active; inhibition [3]: > 40%; inhibition (Insect cell): > 40%; inhibition [4]: > 40%; inhibition [5]: Active; inhibition [6]: > 40%; pEC50 (BaF3 [9]): 6.33; inhibition [12]: > 40%; inhibition [13]: > 40%; inhibition [14]: > 40%; inhibition [15]: > 40% |
| 10.28 | 8.06 | 10.19 | COc1cc(N2CCN(C)CC2)ccc1Nc1ncc(C(=O)Oc2ccccc2)c(-c2cn(C)c3ccccc23)n1 | 5.58 | 7.03 | – | – |
| – | – | – | COc1cc(N2CCC(N3CCN(C)CC3)CC2)ccc1Nc1ncc(Cl)c(Nc2ccccc2P(C)(C)=O)n1 [BRIGATINIB] | 6.03 | 6.53 | – | – |
| 8.28 | – | 7.77 | CCOC(=O)c1cnc(Nc2ccc(N3CCN(C)CC3)cc2OC)nc1-c1cn(C)c2ccccc12 | – | 5.72 | 5.72 | pIC50 [17]: 9.17 |
| – | – | – | C=CC(=O)Nc1cc(Nc2nccc(-c3cn(C)c4ccccc34)n2)c(OC)cc1N(C)CCN(C)C [OSIMERTINIB] | […] | 5.53 | 8.22 | microsomal CLint at 1 µM [1]: 81 µL/min/mg |
| 10.60 | 6.44 | 7.60 | C=CC(=O)Nc1cc(Nc2ncc(C(=O)OC(C)C)c(-c3cn(C)c4ccccc34)n2)c(OC)cc1N(C)CCN(C)C [MOBOCERTINIB] | 5.78 | 5.57 | 8.96 | microsomal CLint at 1 µM [1]: 149 µL/min/mg; pIC50 [17]: 11.00 |
| 9.80 | 7.82 | 9.49 | COc1cc(N2CCC(N(C)C)CC2)ccc1Nc1ncc(C(=O)OC(C)C)c(-c2c[nH]c3ccccc23)n1 | 5.41 | 6.95 | – | microsomal CLint at 1 µM [1]: 49 µL/min/mg; inhibition [18]: > 40%; inhibition [19]: > 40%; inhibition [20]: > 40%; inhibition [21]: > 40%; inhibition [22]: > 40%; inhibition [23]: > 40%; inhibition [24]: > 40% |
| 9.46 | 7.92 | 9.25 | COc1cc(N2CCC(N)CC2)ccc1Nc1ncc(C(=O)OC(C)C)c(-c2cn(C)c3ccccc23)n1 | 5.40 | 6.45 | – | – |
| 7.64 | – | 7.14 | COC(=O)c1cnc(Nc2ccc(N3CCN(C)CC3)cc2OC)nc1-c1cn(C)c2ccccc12 | – | 5.43 | 5.48 | pIC50 [17]: 8.47 |
| 9.40 | 7.72 | 9.38 | COc1cc(N2CCC(N(C)C)CC2)ccc1Nc1ncc(C(=O)OC(C)C)c(-c2cn(C)c3ccccc23)n1 | 5.44 | 6.69 | – | – |
| 7.47 | – | 6.90 | COc1cc(N2CCN(C)CC2)ccc1Nc1nccc(-c2cn(C)c3ccccc23)n1 | – | 5.69 | 5.44 | pIC50 [17]: 8.27 |
| – | – | – | COc1cc(N2CCN(C)CC2)ccc1Nc1ncc(C(=O)Oc2ccc(F)cc2)c(-c2cn(C)c3ccccc23)n1 | 5.85 | 6.64 | – | – |
| 9.07 | 7.11 | 8.52 | COc1cc(N2CCC(N(C)C)CC2)ccc1Nc1ncc(C(=O)OC(C)C)c(-c2cn(C(C)=O)c3ccccc23)n1 | 5.41 | 6.66 | – | – |
| – | – | – | COc1cc(N2CCN(C)CC2)ccc1Nc1ncc(C(=O)OC(C)C)c(-c2cn(C)c3ccccc23)n1 | 5.10 | 6.21 | 6.22 | – |
